Reference: ChEMBL document CHEMBL2086372 (ACS Med Chem Lett, 2012)
Blank lines part the entries; values can stand above or below the compound they belong to. Calls of active or inactive are those of the source. No cut-off for these calls is given here.

Tests used:
[1] = biological target: T1, 5-hydroxytryptamine receptor 1A (Homo sapiens, UniProt P08908); assay: Displacement of [3H]8-OH-DPAT from human 5HT1A receptor expressed in HeLa cells after 30 mins; format: cell-based
T1 sequence (P08908 whole entry): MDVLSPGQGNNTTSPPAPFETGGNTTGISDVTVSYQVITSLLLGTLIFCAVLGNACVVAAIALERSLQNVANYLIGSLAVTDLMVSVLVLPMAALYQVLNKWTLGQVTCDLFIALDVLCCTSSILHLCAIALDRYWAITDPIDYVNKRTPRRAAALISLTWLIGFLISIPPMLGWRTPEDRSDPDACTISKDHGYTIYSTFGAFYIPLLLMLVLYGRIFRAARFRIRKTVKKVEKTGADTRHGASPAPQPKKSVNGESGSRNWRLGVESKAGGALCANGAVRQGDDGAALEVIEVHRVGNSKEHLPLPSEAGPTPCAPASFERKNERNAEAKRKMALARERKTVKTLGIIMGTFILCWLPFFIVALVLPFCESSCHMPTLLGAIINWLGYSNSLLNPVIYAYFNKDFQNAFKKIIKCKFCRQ
Outline: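 pKi is derived from displacement of [3H]-8-OH-DPAT binding at human cloned 5-HT1A receptor. Values are means ± SEMs of 3–6 separate experiments.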

[2] = biological target: T2, 5-hydroxytryptamine receptor 1A (Homo sapiens) (UniProt P08908); settings: HeLa
T2 sequence (whole entry): T1 sequence (P08908 whole entry)

[3] = biological target: T3, Alpha-2C adrenergic receptor (Homo sapiens) (UniProt P18825); assay: Agonist activity at human alpha2C adrenoceptor expressed in CHO cells assessed as extracellular acidification measured after 4 mins by cytosensor microphysiometric analysis relative to control; format: functional, cell-based
T3 sequence (whole entry): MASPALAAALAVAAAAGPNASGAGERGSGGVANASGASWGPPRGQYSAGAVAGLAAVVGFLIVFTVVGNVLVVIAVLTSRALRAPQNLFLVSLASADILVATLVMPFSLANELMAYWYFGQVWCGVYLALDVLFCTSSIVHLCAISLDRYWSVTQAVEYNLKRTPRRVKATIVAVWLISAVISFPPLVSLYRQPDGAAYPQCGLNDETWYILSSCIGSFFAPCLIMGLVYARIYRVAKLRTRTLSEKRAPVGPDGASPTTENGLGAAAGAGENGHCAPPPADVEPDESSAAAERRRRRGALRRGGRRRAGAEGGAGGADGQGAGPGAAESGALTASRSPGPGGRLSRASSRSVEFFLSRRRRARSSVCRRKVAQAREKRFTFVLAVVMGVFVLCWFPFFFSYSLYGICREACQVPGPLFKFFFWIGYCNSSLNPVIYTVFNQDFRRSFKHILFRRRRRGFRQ
Outline: (§1)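 Binding and functional assays run on CHO cells expressing recombinant human α2-AR subtypes. Functional read-outs are agonist potency (pEC50) with intrinsic activity (ia), or antagonist pKb. Affinity is reported as pKi. Values are means ± SEMs of 3–6 separate experiments.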

[4] = biological target: T4, Alpha-2B adrenergic receptor (Homo sapiens) (UniProt P18089); settings: CHO
T4 sequence (whole entry): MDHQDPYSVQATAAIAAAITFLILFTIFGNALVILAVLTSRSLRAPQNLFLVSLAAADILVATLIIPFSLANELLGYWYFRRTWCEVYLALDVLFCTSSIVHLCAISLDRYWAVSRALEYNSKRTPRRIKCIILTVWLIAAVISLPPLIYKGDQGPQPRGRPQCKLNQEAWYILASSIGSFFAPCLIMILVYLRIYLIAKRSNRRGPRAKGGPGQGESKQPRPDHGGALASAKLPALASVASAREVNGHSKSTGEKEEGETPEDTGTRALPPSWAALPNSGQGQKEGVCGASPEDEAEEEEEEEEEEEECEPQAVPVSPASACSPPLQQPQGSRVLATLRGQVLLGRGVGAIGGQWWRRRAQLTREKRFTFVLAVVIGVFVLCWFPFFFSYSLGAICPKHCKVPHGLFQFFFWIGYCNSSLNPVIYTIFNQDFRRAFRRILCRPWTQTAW

[5] = biological target: T5, Alpha-2A adrenergic receptor (Homo sapiens) (UniProt P08913); settings: CHO
T5 sequence (whole entry): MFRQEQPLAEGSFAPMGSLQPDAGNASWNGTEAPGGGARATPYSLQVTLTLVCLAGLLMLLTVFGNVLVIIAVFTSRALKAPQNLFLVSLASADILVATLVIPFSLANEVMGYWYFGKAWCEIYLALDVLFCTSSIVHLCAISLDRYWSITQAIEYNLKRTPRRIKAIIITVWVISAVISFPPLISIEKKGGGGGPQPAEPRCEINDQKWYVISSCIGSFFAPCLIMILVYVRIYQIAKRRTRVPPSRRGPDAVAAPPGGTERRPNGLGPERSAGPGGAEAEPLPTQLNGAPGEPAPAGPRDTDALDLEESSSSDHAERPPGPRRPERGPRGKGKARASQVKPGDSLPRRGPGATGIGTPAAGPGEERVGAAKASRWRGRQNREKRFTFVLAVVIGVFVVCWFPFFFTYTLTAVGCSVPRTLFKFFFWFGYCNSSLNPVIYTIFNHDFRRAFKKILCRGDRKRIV

Mus musculus [6] = assay: Effect on morphine-dependence in CD1 mouse assessed as decrease in naloxone-precipitated jumping at 0.025 mg/kg, ip administered chronically 15 mins prior to each morphine challenge relative to vehicle-treated control; format: functional, organism-based; design: dose 0.025 mg/kg
Outline: (§2)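 Acquisition of morphine dependence in mice, tested with repeated ip dosing (racemate 0.05 mg/kg, enantiomers 0.025 mg/kg). Withdrawal was precipitated by naloxone. Scored signs were jumping frequency and somatic signs (rearing, forepaw tremors, teeth chatter). Groups were compared with vehicle and with the morphine group.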

Mus musculus [7] = assay: Effect on morphine-dependence in CD1 mouse assessed as decrease in naloxone-precipitated jumping at 0.025 mg/kg, ip administered acutely 15 mins prior to naloxone challenge relative to vehicle-treated control; format: functional, organism-based; design: dose 0.025 mg/kg
Outline: as §2, with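 “Expression” for “Acquisition”, “a single acute” for “repeated”, “dose” for “dosing”, “naloxone in control and morphine-treated mice.” for “naloxone.”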

[8] = biological target: T6, Alpha-2B adrenergic receptor (Homo sapiens, UniProt P18089); assay: Displacement of [3H]RX821002 from human alpha2B adrenoceptor expressed in CHO cells after 30 mins by scintillation counting; format: cell-based; outline: as §1
T6 sequence (P18089 whole entry): T4 sequence (whole entry)

Mus musculus [9] = assay: Effect on morphine-dependence in CD1 mouse assessed as decrease in naloxone-precipitated rearing at 0.025 mg/kg, ip administered chronically 15 mins prior to each morphine challenge relative to vehicle-treated control; format: functional, organism-based; design: dose 0.025 mg/kg; outline: as §2
[10] = biological target: T7, Alpha-2C adrenergic receptor (Homo sapiens, UniProt P18825); assay: Displacement of [3H]RX821002 from human alpha2C adrenoceptor expressed in CHO cells after 30 mins by scintillation counting; format: cell-based; outline: as §1
T7 sequence (P18825 whole entry): T3 sequence (whole entry)

Mus musculus [11] = assay: Antidepressant activity in CD1 mouse assessed as decrease in immobility time at 0.025 mg/kg, ip administered 15 mins prior to coadministration with yohimbine measured after 15 mins by forced swim test relative to vehicle-treated control; format: functional, organism-based; design: dose 0.025 mg/kg
Outline: (§3)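 Forced swimming test in mice using 0.025 mg/kg ip test dose. It was combined with the 5-HT1A antagonist WAY 100635 (0.1 mg/kg, sc) or with the α2 antagonist yohimbine (1.250 mg/kg, ip). Each antagonist was also given alone. Immobility time is the read-out, given as means ± SEMs of 7–8 animals.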

Mus musculus [12] = assay: Effect on morphine-dependence in CD1 mouse assessed as decrease in naloxone-precipitated forepaw tremors at 0.025 mg/kg, ip administered acutely 15 mins prior to naloxone challenge relative to vehicle-treated control; format: functional, organism-based; design: dose 0.025 mg/kg
Outline: as §2, with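 “Expression” for “Acquisition”, “a single acute” for “repeated”, “dose” for “dosing”, “naloxone in control and morphine-treated mice.” for “naloxone.”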

Mus musculus [13] = assay: Effect on morphine-dependence in CD1 mouse assessed as decrease in naloxone-precipitated rearing at 0.025 mg/kg, ip administered acutely 15 mins prior to naloxone challenge relative to vehicle-treated control; format: functional, organism-based; design: dose 0.025 mg/kg
Outline: as §2, with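 “Expression” for “Acquisition”, “a single acute” for “repeated”, “dose” for “dosing”, “naloxone in control and morphine-treated mice.” for “naloxone.”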

Mus musculus [14] = assay: Effect on morphine-dependence in CD1 mouse assessed as decrease in naloxone-precipitated teeth chatter at 0.025 mg/kg, ip administered acutely 15 mins prior to naloxone challenge relative to vehicle-treated control; format: functional, organism-based; design: dose 0.025 mg/kg
Outline: as §2, with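 “Expression” for “Acquisition”, “a single acute” for “repeated”, “dose” for “dosing”, “naloxone in control and morphine-treated mice.” for “naloxone.”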

[15] = biological target: T6, Alpha-2B adrenergic receptor; assay: Agonist activity at human alpha2B adrenoceptor expressed in CHO cells assessed as extracellular acidification measured after 4 mins by cytosensor microphysiometric analysis
Mus musculus [16] = assay: Effect on morphine-dependence in CD1 mouse assessed as decrease in naloxone-precipitated forepaw tremors at 0.025 mg/kg, ip administered chronically 15 mins prior to each morphine challenge relative to vehicle-treated control; format: functional, organism-based; design: dose 0.025 mg/kg; outline: as §2
Mus musculus [17] = assay: Effect on morphine-dependence in CD1 mouse assessed as decrease in naloxone-precipitated teeth chatter at 0.025 mg/kg, ip administered chronically 15 mins prior to each morphine challenge relative to vehicle-treated control; format: functional, organism-based; design: dose 0.025 mg/kg; outline: as §2
Mus musculus [18] = assay: Antidepressant activity in CD1 mouse assessed as decrease in immobility time at 0.025 mg/kg, ip administered 30 mins prior to coadministration with WAY100635 measured after 15 mins by forced swim test relative to vehicle-treated control; format: functional, organism-based; design: dose 0.025 mg/kg; outline: as §3
[19] = biological target: T7, Alpha-2C adrenergic receptor; assay: Agonist activity at human alpha2C adrenoceptor expressed in CHO cells assessed as extracellular acidification measured after 4 mins by cytosensor microphysiometric analysis; format: functional, cell-based; outline: as §1
[20] = biological target: T8, Alpha-2A adrenergic receptor (Homo sapiens, UniProt P08913); assay: Displacement of [3H]RX821002 from human alpha2A adrenoceptor expressed in CHO cells after 30 mins by scintillation counting; format: cell-based; outline: as §1
T8 sequence (P08913 whole entry): T5 sequence (whole entry)

Mus musculus [21] = assay: Antidepressant activity in CD1 mouse assessed as decrease in immobility time at 0.05 mg/kg, ip after 15 mins by forced swim test relative to vehicle-treated control; format: functional, organism-based; design: dose 0.05 mg/kg
Outline: (§4)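 Mouse forced swimming test with immobility time as the read-out. Single ip doses were 0.012, 0.025, 0.05, 0.2 or 0.5 mg/kg, with fluoxetine 20 mg/kg ip as reference. Results are compared against vehicle-treated mice and given as means ± SEMs of 8–9 animals.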

Mus musculus [22] = assay: Antidepressant activity in CD1 mouse assessed as decrease in immobility time at 0.025 mg/kg, ip after 15 mins by forced swim test relative to vehicle-treated control; format: functional, organism-based; design: dose 0.025 mg/kg; outline: as §4
Mus musculus [23] = assay: Antidepressant activity in CD1 mouse assessed as decrease in immobility time at 0.012 mg/kg, ip after 15 mins by forced swim test relative to vehicle-treated control; format: functional, organism-based; design: dose 0.012 mg/kg; outline: as §4
Mus musculus [24] = assay: Antidepressant activity in CD1 mouse assessed as decrease in immobility time at 0.5 mg/kg, ip after 15 mins by forced swim test relative to vehicle-treated control; format: functional, organism-based; design: dose 0.5 mg/kg; outline: as §4
Mus musculus [25] = assay: Antidepressant activity in CD1 mouse assessed as decrease in immobility time at 0.2 mg/kg, ip after 15 mins by forced swim test relative to vehicle-treated control; format: functional, organism-based; design: dose 0.2 mg/kg; outline: as §4

Structure (SMILES): C=CCc1ccccc1O[C@H](C)C1=NCCN1
Ki [1]: > 10000 nM | pD2 [2]: < 5 | Intrinsic activity [3]: 0.5 | pEC50 [4]: inactive | pKb [5]: 7.4

Structure (SMILES): C[C@H](Oc1ccccc1CC1CC1)C1=NCCN1
Activity (Mus musculus [6]): Active | Activity (Mus musculus [7]): Active | Ki [8]: 407 nM | Activity (Mus musculus [9]): Active | Ki [10]: 275 nM | Ki [1]: 5.75 nM | Activity (Mus musculus [11]): inactive | Activity (Mus musculus [12]): Active | Activity (Mus musculus [13]): Active | Activity (Mus musculus [14]): Active | EC50 [15]: 1580 nM | Intrinsic activity [3]: 0.85 | Activity (Mus musculus [16]): Active | Activity (Mus musculus [17]): Active | Activity (Mus musculus [18]): inactive | EC50 [19]: 2 nM | Ki [20]: 41.7 nM

Ki [1]: 3240 nM
Structure (SMILES): Clc1cccc(Cl)c1N=C1NCCN1 [CLONIDINE]

Structure (SMILES): C=CCc1ccccc1OC(C)C1=NCCN1 (racemic) [ALLYPHENYLINE]
Activity (Mus musculus [21]): Active | Activity (Mus musculus [22]): Active | Activity (Mus musculus [23]): inactive | Ki [1]: 28.2 nM | pD2 [2]: 6.86 | Intrinsic activity [3]: 0.9 | pEC50 [4]: inactive | Activity (Mus musculus [24]): inactive | pKb [5]: 7.4 | Activity (Mus musculus [25]): Active
